Measured values reported in paper PMC11984575 (Neurobiology of Pain, 2025).
Entries after “also recorded” stand apart in the source; their conditions may differ.

Key:
humanized NaV1.8 rats [1] = assay: CFA-induced thermal hyperalgesia; assay type: in vivo, rat; details: one hour post dosing; for hind paw withdrawal latency vs vehicle (thermal hyperalgesia): 24 h after CFA
Procedure, shortened: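 Male humanized NaV1.8 rats; baseline Hargreaves latency as mean of two trials, 20 s cutoff. CFA (50 μL, 1 mg/mL) given intraplantar into mid-plantar hind paw; latencies retested at 24 h. Rats then randomized to PO vehicle or test compound (1 or 10 mg/kg), or diclofenac 80 mg/kg ip. Latency read 1 h post-dose; blinded; n = 20/group; two-way ANOVA with Bonferroni; mean ± SD.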

rat NaV1.8 channels = details: cited from earlier work; for potency in rats: ref Gilchrist et al., 2024, Osteen et al., 2025
rodent NaV1.8 channel = rodent NaV1.8 channel (Rattus norvegicus, UniProt Q62968); assay type: cell-based
human NaV1.8 [2] = target: T1, human NaV1.8 (Homo sapiens, UniProt Q9Y5Y9); assay type: cell-based
human NaV1.8 [3] = target: T1, human NaV1.8; assay: Automated patch clamp; assay type: cell-based; details: train of 10 pulses at 1 Hz vs first pulse
human NaV1.1 = human NaV1.1 (Homo sapiens, UniProt P35498); assay: Automated patch clamp; assay type: cell-based
human NaV1.2 = human NaV1.2 (Homo sapiens, UniProt Q99250); assay: Automated patch clamp; assay type: cell-based
human NaV1.3 = human NaV1.3 (Homo sapiens, UniProt Q9NY46); assay: Automated patch clamp; assay type: cell-based
human NaV1.4 = human NaV1.4 (Homo sapiens, UniProt P35499); assay: Automated patch clamp; assay type: cell-based; details: vs human NaV1.8
human NaV1.5 = human NaV1.5 (Homo sapiens, UniProt Q14524); assay: Automated patch clamp; assay type: cell-based
human NaV1.6 = human NaV1.6 (Homo sapiens, UniProt Q9UQD0); assay: Automated patch clamp; assay type: cell-based
human NaV1.7 = human NaV1.7 (Homo sapiens, UniProt Q15858); assay: Automated patch clamp; assay type: cell-based
human NaV1.9 = human NaV1.9 (Homo sapiens, UniProt Q9UI33); assay: Automated patch clamp; assay type: cell-based
[4] = Rat plasma protein binding; assay type: in vitro ADME
[5] = target: Chimera 1: NaV1.5(1–711) – NaV1.8(660–890) – NaV1.5(940–2015) (Homo sapiens, UniProt Q14524+Q9Y5Y9); assay: QPatch II sodium currents of chimeric NaV channel in FS-293 HEK cells; assay type: cell-based
Procedure, shortened: (§1)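 Chimeric NaV1.5/NaV1.8 constructs electroporated into FS-293 HEK cells; currents recorded on QPatch II. External (mM): 150 NaCl, 5 KCl, 2 CaCl2, 1 MgCl2, 10 HEPES, 12 dextrose, pH 7.3 (NaOH), 330 Osm. Steps from −90 to +10 mV; IC50 by non-linear regression, bounds 0–1, Hill slope free.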

[6] = target: Chimera 2: NaV1.8(1–399) – NaV1.5(416–1199) – NaV1.8(1148–1956) (Homo sapiens, UniProt Q14524+Q9Y5Y9); assay: as above; assay type: cell-based; details: VSDII of NaV1.5 swapped into NaV1.8
Procedure, shortened: as §1

[7] = target: Chimera A: NaV1.5(1–770) – NaV1.8(719–751) – NaV1.5(804–2015) (Homo sapiens, UniProt Q14524+Q9Y5Y9); assay: as above; assay type: cell-based
Procedure, shortened: as §1

[8] = target: Chimera B: NaV1.8(1–718) – NaV1.5(771–803) – NaV1.8(752–1956) (Homo sapiens, UniProt Q14524+Q9Y5Y9); assay: as above; assay type: cell-based; details: VSDIIS3 of NaV1.5 in NaV1.8
Procedure, shortened: as §1

[9] = tested on: wild-type Sprague-Dawley rats; assay: Capsaicin nocifensive behavior; assay type: in vivo, rat; details: 10 mg/kg PO, 1 h before capsaicin
Procedure, shortened: (§2)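 Male rats, humanized or wild-type Sprague-Dawley, acclimated to chamber twice beforehand and 15 min on test day. Test compound given PO 1 h before intradermal capsaicin (25 μL, 0.01 %, in ethanol/Tween80/saline 20:7:73) into left hind paw. Flinches counted over 5 min; blinded, randomized order. Wild-type: n = 10/group, Student's t-test. Humanized dose-response: per-animal % inhibition of vehicle mean fitted against unbound plasma level (tail-vein blood post-test) for in vivo IC50.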

humanized NaV1.8 rats [10] = assay: Capsaicin nocifensive behavior; assay type: in vivo, rat
Procedure, shortened: as §2

humanized NaV1.8 rats [11] = assay: Spinal nerve ligation; assay type: in vivo, rat; details: one-hour post-dosing
Procedure, shortened: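 Male humanized NaV1.8 rats; baseline von Frey PWT (Up-Down, plantar) <9 g excluded. Under isoflurane, L6 transverse process removed; L5 spinal nerve tightly ligated and cut. After 1 week, PWT >6 g excluded. Day 1: PO vehicle (10 % Tween 80) or 10 mg/kg; after 4-day washout and reassessment, PO vehicle or 1 mg/kg. PWT read 1 h post-dose; blinded; mixed-effects model, Bonferroni; mean ± SD.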

[12] = Total plasma exposure in CFA and SNL studies; assay type: in vivo, rat; details: for Total plasma exposure: SNL study, approximately 1-hour post-dosing; for concentration at 4 h: rat, plasma, po
Procedure, shortened: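 Tail-vein blood for total plasma levels after PO test compound (1 or 10 mg/kg): in CFA rats at 4 h post-dose, in SNL rats right after mechanical testing, about 1 h post-dose.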

[13] = tested on: all other recombinant human NaV channel isoforms; details: highest concentrations tested (30–34 uM); ref Vardigan et al., 2024; cited from earlier work
rat SNL model = details: cited from earlier work
NaV1.8 = details: blocks more current as stimulation rate increases; ref Payne et al., 2015; cited from earlier work

T1 sequence (Q9Y5Y9 whole entry): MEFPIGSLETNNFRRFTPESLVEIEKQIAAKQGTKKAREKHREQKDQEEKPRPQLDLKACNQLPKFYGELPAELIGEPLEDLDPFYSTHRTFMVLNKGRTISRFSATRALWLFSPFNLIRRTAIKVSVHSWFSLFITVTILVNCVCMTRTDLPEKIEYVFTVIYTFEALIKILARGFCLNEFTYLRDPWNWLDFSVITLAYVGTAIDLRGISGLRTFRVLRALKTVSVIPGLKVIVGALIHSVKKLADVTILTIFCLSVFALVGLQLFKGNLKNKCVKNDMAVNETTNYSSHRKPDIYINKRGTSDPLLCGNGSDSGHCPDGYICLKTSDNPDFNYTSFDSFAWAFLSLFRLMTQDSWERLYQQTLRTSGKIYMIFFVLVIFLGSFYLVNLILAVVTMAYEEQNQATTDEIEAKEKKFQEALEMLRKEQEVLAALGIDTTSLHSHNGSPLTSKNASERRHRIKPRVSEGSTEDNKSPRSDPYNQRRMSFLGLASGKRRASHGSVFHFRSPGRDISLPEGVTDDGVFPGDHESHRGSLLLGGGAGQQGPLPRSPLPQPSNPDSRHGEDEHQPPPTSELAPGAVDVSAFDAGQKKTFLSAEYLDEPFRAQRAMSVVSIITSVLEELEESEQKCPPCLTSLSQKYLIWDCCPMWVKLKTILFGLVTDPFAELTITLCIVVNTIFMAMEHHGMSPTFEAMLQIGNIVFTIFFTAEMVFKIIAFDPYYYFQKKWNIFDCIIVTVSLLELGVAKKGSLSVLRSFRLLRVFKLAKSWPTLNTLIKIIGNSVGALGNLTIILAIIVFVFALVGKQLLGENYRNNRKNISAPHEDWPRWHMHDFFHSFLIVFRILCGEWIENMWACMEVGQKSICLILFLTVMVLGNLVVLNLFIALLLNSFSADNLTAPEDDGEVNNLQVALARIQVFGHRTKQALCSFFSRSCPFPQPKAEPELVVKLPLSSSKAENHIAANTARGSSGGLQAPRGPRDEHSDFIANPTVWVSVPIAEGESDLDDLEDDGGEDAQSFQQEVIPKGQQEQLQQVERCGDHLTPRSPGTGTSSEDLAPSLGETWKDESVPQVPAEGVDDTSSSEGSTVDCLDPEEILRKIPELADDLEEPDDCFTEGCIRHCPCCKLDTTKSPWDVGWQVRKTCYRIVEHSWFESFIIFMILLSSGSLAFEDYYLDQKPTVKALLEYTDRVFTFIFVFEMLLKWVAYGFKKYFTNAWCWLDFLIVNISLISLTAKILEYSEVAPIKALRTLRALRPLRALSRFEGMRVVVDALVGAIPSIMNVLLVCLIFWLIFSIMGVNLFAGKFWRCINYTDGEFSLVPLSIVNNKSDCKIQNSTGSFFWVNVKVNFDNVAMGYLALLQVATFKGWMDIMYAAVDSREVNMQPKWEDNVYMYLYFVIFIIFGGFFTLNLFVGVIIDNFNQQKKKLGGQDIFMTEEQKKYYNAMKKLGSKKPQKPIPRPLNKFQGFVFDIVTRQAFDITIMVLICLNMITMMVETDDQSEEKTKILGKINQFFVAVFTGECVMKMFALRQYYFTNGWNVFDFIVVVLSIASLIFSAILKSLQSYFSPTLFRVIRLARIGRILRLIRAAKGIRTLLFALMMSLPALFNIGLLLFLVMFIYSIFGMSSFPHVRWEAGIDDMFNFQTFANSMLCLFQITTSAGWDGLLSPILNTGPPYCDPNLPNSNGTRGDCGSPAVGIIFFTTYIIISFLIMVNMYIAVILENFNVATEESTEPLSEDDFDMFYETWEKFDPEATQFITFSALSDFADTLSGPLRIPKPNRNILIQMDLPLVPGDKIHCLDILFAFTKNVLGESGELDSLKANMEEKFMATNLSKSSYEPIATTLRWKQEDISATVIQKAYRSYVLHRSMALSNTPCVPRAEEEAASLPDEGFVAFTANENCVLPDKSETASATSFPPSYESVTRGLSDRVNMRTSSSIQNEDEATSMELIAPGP
Chain of human NaV1.2 (Q99250 whole entry): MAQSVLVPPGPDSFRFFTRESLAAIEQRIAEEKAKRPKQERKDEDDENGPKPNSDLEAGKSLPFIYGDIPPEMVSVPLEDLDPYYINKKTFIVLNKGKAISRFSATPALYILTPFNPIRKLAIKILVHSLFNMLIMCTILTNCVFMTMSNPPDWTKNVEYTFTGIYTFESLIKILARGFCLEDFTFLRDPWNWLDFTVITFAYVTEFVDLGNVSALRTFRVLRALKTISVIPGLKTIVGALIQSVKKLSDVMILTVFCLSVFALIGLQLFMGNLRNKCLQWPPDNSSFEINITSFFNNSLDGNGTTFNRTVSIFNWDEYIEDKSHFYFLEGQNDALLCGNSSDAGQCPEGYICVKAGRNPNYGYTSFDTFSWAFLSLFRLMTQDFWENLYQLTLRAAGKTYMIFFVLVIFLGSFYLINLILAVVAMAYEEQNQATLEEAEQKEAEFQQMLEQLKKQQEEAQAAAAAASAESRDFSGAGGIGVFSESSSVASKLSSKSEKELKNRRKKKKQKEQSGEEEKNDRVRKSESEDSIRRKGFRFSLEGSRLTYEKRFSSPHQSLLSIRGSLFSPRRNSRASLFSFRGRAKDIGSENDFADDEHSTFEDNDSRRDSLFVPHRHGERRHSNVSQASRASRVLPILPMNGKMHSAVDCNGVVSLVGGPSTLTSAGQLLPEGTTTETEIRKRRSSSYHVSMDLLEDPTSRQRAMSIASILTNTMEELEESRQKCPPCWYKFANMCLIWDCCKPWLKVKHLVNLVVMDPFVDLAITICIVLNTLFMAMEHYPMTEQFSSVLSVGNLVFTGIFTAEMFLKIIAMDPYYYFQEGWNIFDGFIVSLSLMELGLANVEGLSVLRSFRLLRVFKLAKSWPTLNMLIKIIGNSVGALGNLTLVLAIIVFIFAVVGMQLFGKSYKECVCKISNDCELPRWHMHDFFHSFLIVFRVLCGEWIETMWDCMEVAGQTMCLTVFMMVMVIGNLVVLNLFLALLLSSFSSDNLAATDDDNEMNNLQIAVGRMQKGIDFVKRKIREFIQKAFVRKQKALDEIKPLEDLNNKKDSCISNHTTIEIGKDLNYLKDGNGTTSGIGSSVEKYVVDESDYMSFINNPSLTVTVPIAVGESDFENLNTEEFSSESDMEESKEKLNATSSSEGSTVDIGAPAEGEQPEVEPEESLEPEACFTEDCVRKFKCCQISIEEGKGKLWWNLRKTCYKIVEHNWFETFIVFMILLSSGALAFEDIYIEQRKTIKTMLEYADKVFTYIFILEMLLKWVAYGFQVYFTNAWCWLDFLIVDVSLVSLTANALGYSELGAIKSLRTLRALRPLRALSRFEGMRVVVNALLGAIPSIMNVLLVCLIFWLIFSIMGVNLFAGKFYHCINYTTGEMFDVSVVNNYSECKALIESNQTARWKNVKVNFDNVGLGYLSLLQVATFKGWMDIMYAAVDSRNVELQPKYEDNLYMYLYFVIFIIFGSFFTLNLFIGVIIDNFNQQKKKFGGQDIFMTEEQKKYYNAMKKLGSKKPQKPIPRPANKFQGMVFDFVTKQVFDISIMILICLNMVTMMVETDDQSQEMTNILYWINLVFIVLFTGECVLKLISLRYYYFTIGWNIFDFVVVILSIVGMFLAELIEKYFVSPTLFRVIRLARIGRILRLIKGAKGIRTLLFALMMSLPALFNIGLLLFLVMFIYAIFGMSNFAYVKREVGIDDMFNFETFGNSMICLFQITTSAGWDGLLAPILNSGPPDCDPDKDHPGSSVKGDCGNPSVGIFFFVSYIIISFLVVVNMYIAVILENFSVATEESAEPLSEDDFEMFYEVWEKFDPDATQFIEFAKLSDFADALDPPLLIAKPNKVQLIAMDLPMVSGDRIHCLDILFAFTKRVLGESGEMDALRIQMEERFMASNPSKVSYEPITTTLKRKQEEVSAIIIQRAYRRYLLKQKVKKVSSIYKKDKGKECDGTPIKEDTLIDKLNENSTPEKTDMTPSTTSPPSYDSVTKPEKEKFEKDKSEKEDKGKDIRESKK

Q: Which “thermal hyperalgesia vs vehicle” value (humanized NaV1.8 rats [1]; 80 mg/kg intraperitoneal, positive control) does the source give for `O=C(O)Cc1ccccc1Nc1c(Cl)cccc1Cl` [Diclofenac, reference compound] here?
A: reversed thermal hyperalgesia

Q: With `Cc1cc(F)ccc1Oc1ncc(C(F)(F)F)cc1C(=O)Nc1cccc([S@](C)(=N)=O)c1` [LTGO-33] as the compound, how does the potency in rats (rat NaV1.8 channels) read?
A: reduced potency in rats

Q: What does the source list for `Cc1ccc(C(=O)Nc2ccnc(S(N)(=O)=O)c2)c(N2CCCC(F)(F)CC2)n1` [MSD199, 2-(4,4-difluoroazepan-1-yl)-6-methyl-N-(2-sulfamoylpyridin-4-yl)-nicotinamide]?
A: IC50 (rodent NaV1.8 channel): 4.83 µM; IC50 (human NaV1.8 [2]): 5.6 nM; frequency dependency (human NaV1.8 [3]): does not display frequency dependency; IC50 (human NaV1.1): > 33.6 µM; IC50 (human NaV1.2): > 33.6 µM; IC50 (human NaV1.3): > 33.6 µM; selectivity over recombinant human NaV1.4 channel (human NaV1.4): ~2000 fold; IC50 (human NaV1.5): > 33.6 µM; IC50 (human NaV1.6): > 33.6 µM; IC50 (human NaV1.7): > 33.6 µM; IC50 (human NaV1.9): > 33 µM; fraction unbound [4]: 0.15; IC50 [5]: 1.1 nM; sodium current inhibition, Chimera 2 [6]: disruption of sodium current inhibition; IC50 [7]: 8.6 nM; potency, Chimera B [8]: abolished the potency; effect on capsaicin-induced nocifensive behavior [9]: had no effect; also recorded: no observable impact; nocifensive responses vs vehicle, dose-response (humanized NaV1.8 rats [10]; 1 mg/kg PO (Fig. 2C)): significantly lower than vehicle; nocifensive responses vs vehicle, dose-response (humanized NaV1.8 rats [10]; 3 mg/kg PO (Fig. 2C)): significantly lower than vehicle; nocifensive responses vs vehicle, dose-response (humanized NaV1.8 rats [10]; 10 mg/kg PO (Fig. 2C)): significantly lower than vehicle; effect on capsaicin-induced nocifensive behavior (humanized NaV1.8 rats [10]; 10 mg/kg PO, 1 h before capsaicin (Fig. 2B), 10 mg/kg): significantly blocked; hind paw withdrawal latency vs vehicle (thermal hyperalgesia) (humanized NaV1.8 rats [1]; 1 mg/kg PO): but not at 1 mg/kg, significantly increased; hind paw withdrawal latency vs vehicle (thermal hyperalgesia) (humanized NaV1.8 rats [1]; 10 mg/kg PO): significantly increased; paw withdrawal thresholds vs vehicle (mechanical allodynia) (humanized NaV1.8 rats [11]; 1 mg/kg PO): no significant antiallodynic effects; also recorded: did not significantly alter paw withdrawal thresholds; paw withdrawal thresholds vs vehicle (mechanical allodynia) (humanized NaV1.8 rats [11]; 10 mg/kg PO): demonstrated significant antiallodynic effects; also recorded: significant reversal of mechanical allodynia; Total plasma exposure ([12]; 1 mg/kg PO): 73.06 ± 4.71 nM; Total plasma exposure ([12]; 10 mg/kg PO): 1117 ± 84.19 nM; concentration at 4 h ([12]; 1 mg/kg): 20.1 ± 5.1 nM; concentration at 4 h ([12]; 10 mg/kg): 199 ± 27.3 nM; inhibition of all other recombinant human NaV channel isoforms [13]: no inhibition

Q: With `COc1cc(NC(=O)c2ccc(-c3ccc(Cl)cc3)o2)cc(OC)c1` [Molecule A-803467] as the compound, how does the SNL-induced mechanical allodynia (rat SNL model; rodents, ref Jarvis et al., 2007) read?
A: demonstrated reversal of SNL-induced mechanical allodynia

Q: And the “potency in wildtype rodents” value (rat NaV1.8 channels; ref Jarvis et al., 2007)?
A: exhibited reduced potency in wildtype rodents

Q: Which “neuropathic pain in rat SNL model” value (rat SNL model; rat, ref Payne et al., 2015) does the source give for `CNC(=O)c1ccc(-c2cc(Cl)cc(Cl)c2Cl)c(N)n1` [PF-01247324] here?
A: reversed neuropathic pain in the rat SNL model

Q: And the frequency dependency (NaV1.8)?
A: demonstrates frequency dependency

Q: With `COc1c([C@H]2[C@H](C(=O)Nc3ccnc(C(N)=O)c3)O[C@@](C)(C(F)(F)F)[C@H]2C)ccc(F)c1F` [VX-548] as the compound, how does the potency in rats (rat NaV1.8 channels) read?
A: reduced potency in rats
